Values after ≈ are worked out from the molar mass of the structure shown.
Columns and labels:
[1] = tested on: Staphylococcus aureus; test: Antimicrobial activity against Panton-valentine leucocidin-positive community-acquired methicillin-resistant Staphylococcus aureus NRS192 infected in human THP-1 cells assessed as bacterial count per mg of cell protein at low extracellular compound concentration after 24 hrs; assay type: functional
In short: (§1)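 THP-1 human macrophages infected with S. aureus (postphagocytosis inoculum 1.5 × 10^6 to 3.0 × 10^6 CFU/mg cell protein), then incubated 24 h with increasing extracellular antibiotic concentrations. Change in log10 CFU/mg cell protein from the postphagocytosis inoculum, n = 3. Hill function fitted on log-transformed data. Low-concentration value (E0) and high-concentration value (Emax) are extrapolated. Where a pH is given, concentrations are expressed as multiples of the broth MIC at that pH.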

[2] = tested on: Staphylococcus aureus; test: Antimicrobial activity against Panton-valentine leucocidin-positive community-acquired methicillin-resistant Staphylococcus aureus N4090440 infected in human THP-1 cells assessed as bacterial count per mg of cell protein at low extracellular compound concentration after 24 hrs; assay type: functional; in short: as §1
[3] = tested on: Staphylococcus aureus; test: Antimicrobial activity against Panton-valentine leucocidin-positive community-acquired methicillin-resistant Staphylococcus aureus N4090440 infected in human THP-1 cells assessed as bacterial count per mg of cell protein at low extracellular compound concentration after 24 hrs at pH 5.5; assay type: functional; conditions: pooled result: one value given for 6 cell lines, strains, targets or settings; in short: as §1
[4] = tested on: Staphylococcus aureus; test: Antimicrobial activity against Panton-valentine leucocidin-positive community-acquired methicillin-resistant Staphylococcus aureus N4090440 infected in human THP-1 cells assessed as bacterial count per mg of cell protein at high extracellular compound concentration after 24 hrs at pH 5.5; assay type: functional; in short: as §1
[5] = tested on: Staphylococcus aureus; test: Bacteriostatic activity against Panton-valentine leucocidin-positive community-acquired methicillin-resistant Staphylococcus aureus N4090440 infected in human THP-1 cells assessed as change in bacterial count after 24 hrs at pH 5.5; assay type: functional
In short: (§2)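 THP-1 macrophages infected as described previously, with a postphagocytosis inoculum of 1.5 × 10⁶ to 3.0 × 10⁶ CFU/mg cell protein. Cells were exposed 24 h to increasing extracellular antibiotic concentrations. Response is the change in log10 CFU/mg protein from the inoculum (n = 3), fitted to a Hill function. E0 and Emax were extrapolated to infinitely low and high concentrations. EC50 and static concentration (graphical interpolation) are expressed as multiples of the broth MIC at pH 5.5 or 7.4.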

[6] = tested on: Staphylococcus aureus; test: Bacteriostatic activity against Panton-valentine leucocidin-positive community-acquired methicillin-resistant Staphylococcus aureus isolate MEH2225605 infected in human THP-1 cells assessed as change in bacterial count after 24 hrs at pH 5.5; assay type: functional; in short: as §2
[7] = tested on: Staphylococcus aureus; test: Antimicrobial activity against methicillin-susceptible Staphylococcus aureus […] infected in human THP-1 cells assessed as change in bacterial count after 24 hrs at pH 5.5; assay type: functional, organism-based; conditions: THP-1, 24 h; in short: as §2
[8] = tested on: Staphylococcus aureus; test: Bacteriostatic activity against methicillin-susceptible Staphylococcus aureus NRS52 infected in human THP-1 cells assessed as change in bacterial count after 24 hrs at pH 5.5; assay type: functional
In short: (§3)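 Human THP-1 macrophage-like cells were infected with S. aureus to a postphagocytosis inoculum of 1.5 × 10^6 to 3.0 × 10^6 CFU/mg cell protein. Cells were then exposed 24 h to increasing extracellular antibiotic concentrations. Response was the log10 CFU change per mg protein from the postphagocytosis inoculum, n = 3. A Hill function was fitted on log-transformed axes. E0 and Emax were extrapolated to infinitely low and high concentrations. Cs was read by graphical interpolation. Concentrations were expressed as multiples of the broth MIC at pH 5.5 or pH 7.4.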

[9] = tested on: Staphylococcus aureus; test: Antimicrobial activity against methicillin-susceptible Staphylococcus aureus NRS52 infected in human THP-1 cells assessed as bacterial count per mg of cell protein at high extracellular compound concentration after 24 hrs at pH 7.4; assay type: functional; in short: as §3
[10] = tested on: Staphylococcus aureus; test: Antimicrobial activity against hospital-acquired methicillin-resistant Staphylococcus aureus ATCC 33592 infected in human THP-1 cells assessed as change in bacterial count after 24 hrs at pH 7.4; assay type: functional, organism-based; conditions: ATCC 33592, THP-1, 24 h; in short: as §2
[11] = tested on: Staphylococcus aureus; test: Antimicrobial activity against hospital-acquired vancomycin-intermediate Staphylococcus aureus NRS18 infected in human THP-1 cells assessed as bacterial count per mg of cell protein at low extracellular compound concentration after 24 hrs at pH 7.4; assay type: functional; in short: as §3
[12] = tested on: Staphylococcus aureus; test: Bacteriostatic activity against hospital-acquired vancomycin-intermediate Staphylococcus aureus NRS18 infected in human THP-1 cells assessed as change in bacterial count after 24 hrs at pH 7.4; assay type: functional; in short: as §3
[13] = tested on: Staphylococcus aureus; test: Antimicrobial activity against hospital-acquired vancomycin-intermediate Staphylococcus aureus NRS126 infected in human THP-1 cells assessed as bacterial count per mg of cell protein at low extracellular compound concentration after 24 hrs at pH 7.4; assay type: functional; in short: as §2
[14] = tested on: Staphylococcus aureus; test: Antimicrobial activity against hospital-acquired vancomycin-intermediate Staphylococcus aureus NRS126 infected in human THP-1 cells assessed as bacterial count per mg of cell protein at high extracellular compound concentration after 24 hrs at pH 7.4; assay type: functional; in short: as §2
[15] = tested on: Staphylococcus aureus; test: Antimicrobial activity against Panton-valentine leucocidin-positive community-acquired methicillin-resistant Staphylococcus aureus N4042228 infected in human THP-1 cells assessed as change in bacterial count after 24 hrs at pH 7.4; assay type: functional, organism-based; conditions: N4042228, THP-1, 24 h; in short: as §1
[16] = tested on: Staphylococcus aureus; test: Antimicrobial activity against methicillin-susceptible Staphylococcus aureus […] infected in human THP-1 cells assessed as bacterial count per mg of cell protein at low extracellular compound concentration after 24 hrs; assay type: functional; in short: as §3
[17] = tested on: Staphylococcus aureus; test: Antimicrobial activity against methicillin-susceptible Staphylococcus aureus […] infected in human THP-1 cells assessed as bacterial count per mg of cell protein at high extracellular compound concentration after 24 hrs; assay type: functional; in short: as §3
[18] = tested on: Staphylococcus aureus; test: Antimicrobial activity against hospital-acquired vancomycin-intermediate Staphylococcus aureus NRS18 infected in human THP-1 cells assessed as change in bacterial count after 24 hrs; assay type: functional, organism-based; conditions: NRS18, THP-1, 24 h; in short: as §2

## Nc1nc(/C(=N/O)C(=O)N[C@@H]2C(=O)N3C(C(=O)O)=C(/C=C4\CCN([C@@H]5CCNC5)C4=O)CS[C@H]23)ns1 [CEFTOBIPROLE]
[1]
  log10cfu: 2.68
[2]
  log10cfu: 3.39
[3]
  log10cfu: 2.78
[4]
  log10cfu: -1.02
[5]
  Activity: 1.45 × MIC
[6]
  Activity: 1.45 × MIC
[7]
  EC50: 0.41 × MIC
[8]
  Activity: 1.19 × MIC
[9]
  log10cfu: -1.04
[10]
  EC50: 0.28 ×MIC
[11]
  log10cfu: 2.6
[12]
  Activity: 0.74 mg/L
[13]
  log10cfu: 2.6
[14]
  log10cfu: -0.99
[15]
  EC50: 0.33 ×MIC
[16]
  log10cfu: 3.49
[17]
  log10cfu: -1.15
[18]
  EC50: 0.26 µg/mL (≈ 0.486 µM)
